In series [1] the test system is Escherichia coli. Description: Antibacterial activity against Escherichia coli ATCC 25922 measured after 24 hrs. In kind it is functional. A digest of the protocol: (§1)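 Broth microdilution adapted from NCCLS. Mid-log bacteria were diluted in MHB to a final (0.5–1) × 10^5 CFU mL−1. Peptides were serially diluted in 0.2% BSA and mixed with an equal volume of cells. After 24 h at 37 °C, MIC was read at A492 as the lowest concentration inhibiting 95% of growth. At least three independent experiments, each with three technical replicates.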

Series [2] is described as follows: Therapeutic index, ratio of MHC10 for hemolytic activity in human RBC to MIC95 against methicillin-resistant Staphylococcus aureus ATCC 43300. In kind it is toxicity. The following applies: human red blood cells (erythrocytes), read-out: TI. A digest of the protocol:
(§2)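 Therapeutic index = MHC divided by MIC. MHC is the lowest concentration giving >10% lysis of human RBC (1 h, 37 °C, 1-128 µM, A576). MIC is 95% growth inhibition by broth microdilution: bacteria in MHB 24 h at 37 °C; Candida in MOPS-buffered RPMI 1640 at (0.5–1) × 10^3 CFU mL−1, 48 h at 28 °C.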

Series [3] can be described thus: Conformational stability in sodium dodecyl sulfate assessed as beta-sheet conformation by measuring absorption spectra at maximum dichroic band at 35 uM by CD spectra analysis. In kind it is physicochemical. Put shortly: (§3)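 CD spectra from 190 to 250 nm of peptide at 35 μM in 10 mM PBS, 30 mM SDS micelles or 50% TFE, recorded in a 1.0-mm quartz cell. Ellipticity was converted to mean residue ellipticity. Three independent scans, each averaged over more than 3 runs.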

Series [4] relates to Staphylococcus epidermidis. Description: Antibacterial activity against Staphylococcus epidermidis ATCC 12228 measured after 24 hrs. It counts as functional. A digest of the protocol: as §1
In series [5] the test system is Escherichia coli. Description: Antibacterial activity against Escherichia coli ATCC 25922 measured after 18 to 24 hrs in presence of FeCl3. In kind it is functional.
Another series relates to Candida tropicalis. In words: Antifungal activity against Candida tropicalis cgmcc2.1975 measured after 48 hrs by broth microdilution method. In kind it is functional. A digest of the protocol: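 Modified CLSI M27-A2 microdilution. Yeast colonies were diluted in MOPS-buffered RPMI 1640 to a final (0.5–1) × 10^3 CFU mL−1 and mixed with an equal volume of peptide serially diluted in 0.2% BSA. After 48 h at 28 °C, MIC was read at A492 as the lowest concentration inhibiting 95% of growth. At least three independent experiments, each with three technical replicates.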
In general terms: Dilution methods test growth across graded concentrations, often in twofold steps.

A short description of series [6]: Therapeutic index, ratio of MHC10 for hemolytic activity in human RBC to MIC95 against Escherichia coli ATCC 25922. It counts as toxicity. The following applies: human red blood cells (erythrocytes), pooled result: one value given for 9 cell lines, strains, targets or settings, read-out: TI. A digest of the protocol: as §2
A short description of series [7]: Therapeutic index, ratio of MHC10 for hemolytic activity in human RBC to MIC95 against Candida albicans cgmcc2.2086. In kind it is toxicity. The following applies: human red blood cells (erythrocytes), read-out: TI. Put shortly:
as §2

Series [8] concerns Candida albicans. In words: Antifungal activity against Candida albicans cgmcc2.2086 measured after 48 hrs in presence of NH4Cl by broth microdilution method. In kind it is functional.
The test system of another series is Salmonella typhimurium. In words: Bactericidal activity against Salmonella typhimurium ATCC 14028 incubated for 24 hrs followed by replating on agar plate and measured after overnight incubation. It counts as functional, Salmonella enterica subsp. enterica serovar Typhimurium. The following applies: for MBC: Salmonella enterica, ATCC 14028, 24 h, read-out: MBC>99.9. Put shortly: (§4)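 Mid-log bacteria diluted in MHB to (0.5–1) × 10^5 CFU/mL and mixed 1:1 with peptide serially diluted in 0.2% BSA. After 24 h at 37 °C, 50 μL of each mixture was plated on agar and incubated overnight. MBC taken as the lowest concentration killing >99.9% of cells. At least three independent experiments, each with three technical replicates.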

For series [9], the system named is Staphylococcus aureus. In words: Antibacterial activity against Staphylococcus aureus ATCC 29213 measured after 18 to 24 hrs in presence of FeCl3. In kind it is functional.
Series [10] relates to Escherichia coli. In words: Antibacterial activity against Escherichia coli K88 measured after 24 hrs. It counts as functional. A digest of the protocol: as §1
Series [11] can be described thus: Conformational stability in sodium dodecyl sulfate assessed as beta-sheet conformation by measuring absorption spectra at minimum dichroic band at 35 uM by CD spectra analysis. It counts as physicochemical. Put shortly: as §3
The subject of series [12] is Staphylococcus aureus. In words: Antibacterial activity against Staphylococcus aureus ATCC 29213 measured after 18 to 24 hrs in presence of NaCl. It counts as functional.
Series [13] is described as follows: Conformational stability in 50% trifluoro-ethyl alcohol assessed as alpha-helical structural propensity by measuring absorption spectra at minimum dichroic band at 35 uM by CD spectra analysis. In kind it is physicochemical. A digest of the protocol: as §3
Series [14] relates to Escherichia coli. Description: Bactericidal activity against Escherichia coli K99 incubated for 24 hrs followed by replating on agar plate and measured after overnight incubation. In kind it is functional. The following applies: for MBC: K99, 24 h, read-out: MBC>99.9. Put shortly:
as §4

For series [15], the system named is Candida albicans. In words: Fungicidal activity against Candida albicans cgmcc2.2086 incubated for 48 hrs followed by replating on YM agar plate and measured after 48 hrs. It counts as functional. Put shortly: (§5)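 Yeast diluted in MOPS-buffered RPMI 1640 to (0.5–1) × 10^3 CFU/mL (CLSI M27-A2, modified) and mixed 1:1 with peptide serially diluted in 0.2% BSA. After 48 h at 28 °C, 50 μL per well was plated on YM agar and incubated 48 h at 28 °C. MFC taken as the lowest concentration killing ≥99.9% of cells. Three or more independent experiments, triplicate wells.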

The next series relates to Candida parapsilosis. In words: Fungicidal activity against Candida parapsilosis cgmcc2.3989 incubated for 48 hrs followed by replating on YM agar plate and measured after 48 hrs. It counts as functional. A digest of the protocol: as §5

A value given as a limit tells only on which side of the number the result lay.

The MBC is the lowest tested concentration that kills the bacteria rather than only halting them. As for H-AARIILRTRFR-NH2, the MIC95 against Escherichia coli [1] (ATCC 25922, 24 h) was 8 µM; in series [4] (ATCC 12228, 24 h), 16 µM; with Escherichia coli [5], 16 µM; against Candida tropicalis (cgmcc2.1975, 48 h), 32 µM; with Candida albicans [8] (cgmcc2.2086, 48 h), greater than 128 µM; with Staphylococcus aureus [9], 16 µM. For the same substance, the MIC95 against Escherichia coli [10] (K88, 24 h) was 4 µM; in the series with Staphylococcus aureus [12] it was greater than 128 µM. Also, the selectivity ratio in series [2] amounted to 16; in [6] it was 27.4; in series [7] it was 4. Further, the “Wavelength of maximum dichroic band” value in series [3] worked out at 200 nm. In addition, the MBC with Salmonella typhimurium is 32 µM; in the series with Escherichia coli [14] it was 8 µM. The figures for the Activity in series [11] and in [13] were 216 to 220 nm and 208 to 222 nm, respectively.

On to H-AARIILRWFRR-NH2, for which the MIC95 in the series on Escherichia coli [1] (ATCC 25922, 24 h) was 2 µM; in [4] (ATCC 12228, 24 h), 2 µM; in the series with Escherichia coli [5], 2 µM; in the series on Candida tropicalis (cgmcc2.1975, 48 h), 4 µM; with Candida albicans [8] (cgmcc2.2086, 48 h) it was 8 µM; in the series on Staphylococcus aureus [9] it was 4 µM. Besides, the MIC95 amounted to 2 µM with Escherichia coli [10] (K88, 24 h) and 32 µM in the series with Staphylococcus aureus [12]. Moreover, the selectivity ratio in [2] worked out at 53.8; in series [6] it was 87.1; in series [7], 50.8. The “MFC<=99.9” value in the series on Candida albicans [15] and against Candida parapsilosis was 8 µM throughout. Besides, the “Wavelength of maximum dichroic band” value in [3] worked out at 200 nm. Moreover, the MBC worked out at 8 µM in the series on Salmonella typhimurium and 4 µM in the series on Escherichia coli [14]. Moreover, the results for the Activity in [11] and in [13] were 216 to 220 nm and 208 to 222 nm, respectively.

Consider H-AARIILRYRFR-NH2, for which the MIC95 is 8 µM with Escherichia coli [1] (ATCC 25922, 24 h); 2 µM in series [4] (ATCC 12228, 24 h); 16 µM in the series with Escherichia coli [5]; 16 µM against Candida tropicalis (cgmcc2.1975, 48 h); 64 µM in the series with Candida albicans [8] (cgmcc2.2086, 48 h); 4 µM in the series with Staphylococcus aureus [9]. Moreover, the MIC95 was 4 µM against Escherichia coli [10] (K88, 24 h) and greater than 128 µM with Staphylococcus aureus [12]. Also, the selectivity ratio in series [2] was 64; in [6] it was 47; in series [7], 8. For the same substance, the “MFC<=99.9” value is 64 µM with Candida albicans [15] and 128 µM in the series on Candida parapsilosis. The “Wavelength of maximum dichroic band” value in series [3] worked out at 200 nm. Besides, the MBC was 16 µM in the series on Salmonella typhimurium and 8 µM in the series with Escherichia coli [14]. Moreover, the values for the Activity in [11] and in series [13] were 216 to 220 nm and 208 to 222 nm, respectively.

Turning to H-AARRILRWIFR-NH2, the MIC95 in the series with Escherichia coli [1] (ATCC 25922, 24 h) was 4 µM; in [4] (ATCC 12228, 24 h), 4 µM; with Escherichia coli [5] it was 8 µM; against Candida tropicalis (cgmcc2.1975, 48 h) it was 4 µM; with Candida albicans [8] (cgmcc2.2086, 48 h) it was 8 µM; in the series with Staphylococcus aureus [9], 4 µM. Moreover, the MIC95 against Escherichia coli [10] (K88, 24 h) was 4 µM; with Staphylococcus aureus [12] it was 64 µM. Besides, the results for the selectivity ratio in [2], in series [6] and in series [7] were 45.2, 59.3 and 40.3, respectively. Besides, the “MFC<=99.9” value in the series on Candida albicans [15] amounted to 8 µM; in the series on Candida parapsilosis it was 16 µM. For the same substance, the MBC with Salmonella typhimurium and with Escherichia coli [14] was 8 µM throughout. Also, the Activity in series [13] was 208 to 222 nm.

In the case of POLYMYXIN B, the MIC95 with Escherichia coli [1] is 2 µM; in series [4] it was 32 µM; in the series on Escherichia coli [5], 2 µM; with Candida tropicalis it was greater than 128 µM; in the series with Candida albicans [8], 32 µM; in the series on Staphylococcus aureus [9] it was 32 µM. In addition, the MIC95 against Escherichia coli [10] was found to be 0.5 µM; with Staphylococcus aureus [12], 64 µM. This substance returned an MFC (≥99.9% killing) in the series on Candida albicans [15] of 64 µM. In addition, the MBC>99.9 amounted to 2 µM in the series on Salmonella typhimurium (Salmonella enterica subsp. enterica serovar Typhimurium) and 1 µM against Escherichia coli [14]. Further, in the series with Candida parapsilosis, the MFC<=99.9 was determined as 16 µM.
